Measurements from ChEMBL document CHEMBL1144562, “Synthesis of a new class of 2-anilino substituted nicotinyl arylsulfonylhydrazides as potential anticancer and antibacterial agents” (2007).

Experiments:
Type in all cases: functional
NCI-H23 = assay: Antitumor activity against NCI-H23 cells; conditions: Homo sapiens
CAKI-1 = assay: Antitumor activity against CAKI1 cells; conditions: Homo sapiens; for TGI: read-out: Log TGI (converted)
[1] = Antitumor activity against NCI-H322 cells; conditions: Homo sapiens; for CC50: read-out: Log LC50 (the source's name) (converted); for TGI: read-out: Log TGI (converted)
Hs-578T = assay: Antitumor activity against HS578T cells; conditions: Homo sapiens; for CC50: read-out: Log LC50 (the source's name) (converted); for TGI: read-out: Log TGI (converted)
OVCAR-3 = assay: Antitumor activity against OVCAR-3 cells; conditions: Homo sapiens; for CC50: read-out: Log LC50 (the source's name) (converted); for TGI: read-out: Log TGI (converted)
BT-549 = assay: Antitumor activity against BT549 cells; conditions: Homo sapiens; for TGI: read-out: Log TGI (converted)
NCI/ADR-RES = assay: Antitumor activity against NCI/ADR-RES cells; conditions: Homo sapiens
UACC-62 = assay: Antitumor activity against UACC62 cells; conditions: Homo sapiens; for TGI: read-out: Log TGI (converted)
Outline: (§1)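 Tested in the NCI 60-human-tumour-cell-line panel at five concentrations, in 10-fold dilutions from 10^-4 to 10^-8 M. Three parameters were taken from the dose-response data, each as log10 of the molar concentration: GI50 (50% net growth inhibition), TGI (total growth inhibition) and LC50 (50% net cell death).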

EKVX = assay: Antitumor activity against EKVX cells; conditions: Homo sapiens; for TGI: read-out: Log TGI (converted)
HOP-92 = assay: Antitumor activity against HOP92 cells; conditions: Homo sapiens; for CC50: read-out: Log LC50 (the source's name) (converted); for TGI: read-out: Log TGI (converted)
NCI-H460 = assay: Antitumor activity against NCI-H460 cells; conditions: Homo sapiens; for TGI: read-out: Log TGI (converted)
OVCAR-5 = assay: Antitumor activity against OVCAR5 cells; conditions: Homo sapiens
K562 = assay: Antitumor activity against K562 cells; conditions: Homo sapiens; for TGI: read-out: Log TGI (converted)
SN12C = assay: Antitumor activity against SN12C cells; conditions: Homo sapiens; for TGI: read-out: Log TGI (converted); outline: as §1
SK-MEL-5 = assay: Antitumor activity against SK-MEL-5 cells; conditions: Homo sapiens; for TGI: read-out: Log TGI (converted); outline: as §1
SK-MEL-2 = assay: Antitumor activity against SK-MEL-2 cells; conditions: Homo sapiens
RXF 393 = assay: Antitumor activity against RXF393 cells; conditions: Homo sapiens; for TGI: read-out: Log TGI (converted)
SR = assay: Antitumor activity against SR cells; conditions: Homo sapiens; for TGI: read-out: Log TGI (converted); outline: as §1
MDA-MB-435 = assay: Antitumor activity against MDA-MB-435 cells; conditions: Homo sapiens; for TGI: read-out: Log TGI (converted)
RPMI-8226 = assay: Antitumor activity against RPMI-8226 cells; conditions: Homo sapiens
NCI-H522 = assay: Antitumor activity against NCI-H522 cells; conditions: Homo sapiens
UO-31 = assay: Antitumor activity against UO31 cells; conditions: Homo sapiens; outline: as §1
IGROV-1 = assay: Antitumor activity against IGROV1 cells; conditions: Homo sapiens
[2] = read-out: Log LC50 (the source's name) (converted)

Work on `O=C(NNS(=O)(=O)c1ccc(F)cc1)c1cccnc1Nc1ccc(Cl)cc1Cl` yielded a GI50 (NCI-H23) of 36.3 µM, an LC50 (NCI-H23) of over 100 µM and a TGI (NCI-H23; read-out: Log TGI (converted)) of over 100 µM. The GI50 (CAKI-1) was 30.9 µM, the LC50 (CAKI-1) was over 100 µM and the TGI (CAKI-1) was over 100 µM. The GI50 [1] was 30.9 µM, the CC50 [1] was over 100 µM and the TGI [1] was over 100 µM. The GI50 (Hs-578T) was 28.2 µM, the CC50 (Hs-578T) was over 100 µM and the TGI (Hs-578T) was over 100 µM. For the same compound, the GI50 (OVCAR-3) was 29.5 µM, the CC50 (OVCAR-3) was over 100 µM and the TGI (OVCAR-3) was 95.5 µM. The GI50 (BT-549) was 36.3 µM, the LC50 (BT-549) was over 100 µM and the TGI (BT-549) was 100 µM. The GI50 (NCI/ADR-RES) was 39.8 µM, the LC50 (NCI/ADR-RES) was over 100 µM and the TGI (NCI/ADR-RES; read-out: Log TGI (converted)) was over 100 µM. For the same compound, the GI50 (UACC-62) was 45.7 µM, the LC50 (UACC-62) was over 100 µM and the TGI (UACC-62) was over 100 µM. For the same compound, the GI50 (EKVX) was 29.5 µM, the LC50 (EKVX) was over 100 µM and the TGI (EKVX) was over 100 µM. For the same compound, the GI50 (HOP-92) was 15.5 µM, the CC50 (HOP-92) was 85.1 µM and the TGI (HOP-92) was 36.3 µM. The GI50 (NCI-H460) was 31.6 µM, the LC50 (NCI-H460) was over 100 µM and the TGI (NCI-H460) was over 100 µM. It also gave a GI50 (OVCAR-5) of 52.5 µM, a CC50 (OVCAR-5; [2]) of over 100 µM and a TGI (OVCAR-5; read-out: Log TGI (converted)) of over 100 µM. For the same compound, the GI50 (K562) was 20 µM, the LC50 (K562) was over 100 µM and the TGI (K562) was 83.2 µM. For the same compound, the GI50 (SN12C) was 17.8 µM, the LC50 (SN12C) was 57.5 µM and the TGI (SN12C) was 31.6 µM. For the same compound, the GI50 (SK-MEL-5) was 25.1 µM, the LC50 (SK-MEL-5) was over 100 µM and the TGI (SK-MEL-5) was 85.1 µM. For the same compound, the GI50 (SK-MEL-2) was 42.7 µM, the LC50 (SK-MEL-2) was over 100 µM and the TGI (SK-MEL-2; read-out: Log TGI (converted)) was over 100 µM. For the same compound, the GI50 (RXF 393) was 11.5 µM, the LC50 (RXF 393) was 66.1 µM and the TGI (RXF 393) was 27.5 µM. It also gave a GI50 (SR) of 22.9 µM, an LC50 (SR) of over 100 µM and a TGI (SR) of 67.6 µM. It also gave a GI50 (MDA-MB-435) of 85.1 µM, an LC50 (MDA-MB-435) of over 100 µM and a TGI (MDA-MB-435) of over 100 µM.
Compound `CC(=O)Nc1ccc(S(=O)(=O)NNC(=O)c2cccnc2Nc2ccc(Cl)cc2)cc1` has a GI50 (CAKI-1) of 9.12 µM, an LC50 (CAKI-1) of over 100 µM and a TGI (CAKI-1) of over 100 µM. It also gave a GI50 (RPMI-8226) of 28.8 µM, an LC50 (RPMI-8226) of over 100 µM and a TGI (RPMI-8226; read-out: Log TGI (converted)) of over 100 µM. For the same compound, the GI50 [1] was over 100 µM, the CC50 [1] was over 100 µM and the TGI [1] was over 100 µM. For the same compound, the GI50 (Hs-578T) was 24 µM, the CC50 (Hs-578T) was over 100 µM and the TGI (Hs-578T) was over 100 µM. It also gave a GI50 (OVCAR-3) of 3.72 µM, a CC50 (OVCAR-3) of over 100 µM and a TGI (OVCAR-3) of over 100 µM. The GI50 (NCI-H522) was 6.46 µM, the CC50 (NCI-H522; [2]) was over 100 µM and the TGI (NCI-H522; read-out: Log TGI (converted)) was over 100 µM. It also gave a GI50 (BT-549) of 25.1 µM, an LC50 (BT-549) of over 100 µM and a TGI (BT-549) of over 100 µM. For the same compound, the GI50 (UACC-62) was 8.91 µM, the LC50 (UACC-62) was over 100 µM and the TGI (UACC-62) was over 100 µM. The GI50 (EKVX) was 49 µM, the LC50 (EKVX) was over 100 µM and the TGI (EKVX) was over 100 µM. The GI50 (HOP-92) was over 100 µM, the CC50 (HOP-92) was over 100 µM and the TGI (HOP-92) was over 100 µM. It also gave a GI50 (NCI-H460) of 4.68 µM, an LC50 (NCI-H460) of over 100 µM and a TGI (NCI-H460) of over 100 µM. For the same compound, the GI50 (K562) was 8.51 µM, the LC50 (K562) was over 100 µM and the TGI (K562) was over 100 µM. For the same compound, the GI50 (SN12C) was 58.9 µM, the LC50 (SN12C) was over 100 µM and the TGI (SN12C) was over 100 µM. For the same compound, the GI50 (SK-MEL-5) was 5.62 µM, the LC50 (SK-MEL-5) was over 100 µM and the TGI (SK-MEL-5) was over 100 µM. The GI50 (UO-31) was 91.2 µM, the LC50 (50% net cell death) (UO-31) was over 100 µM and the TGI (UO-31; read-out: Log TGI (converted)) was over 100 µM. It also gave a GI50 (RXF 393) of 37.2 µM, an LC50 (RXF 393) of over 100 µM and a TGI (RXF 393) of over 100 µM. The GI50 (SR) was 6.31 µM, the LC50 (SR) was over 100 µM and the TGI (SR) was over 100 µM. It also gave a GI50 (MDA-MB-435) of 3.24 µM, an LC50 (MDA-MB-435) of over 100 µM and a TGI (MDA-MB-435) of over 100 µM. It also gave a GI50 (IGROV-1) of 27.5 µM, a CC50 (IGROV-1; [2]) of over 100 µM and a TGI (IGROV-1; read-out: Log TGI (converted)) of over 100 µM.
